bIAP inh: intestinal alkaline phosphatase (bovine) inhibition; purified bovine IAP, CDP-star luminescence, 30 min; inhibition, % at 20 µM; 190,000 tested, under 10 active;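 active means over 50% inhibition of intestinal alkaline phosphatase at 20 µM in the single-dose screen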
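test system = bovine IAP enzyme | medium = DEA buffer 100 mM, pH 9.8, with MgCl2 1.0 mM, ZnCl2 0.02 mM | detection = luminescence | dosing = single compound dose of 20 µM, 2% DMSO final | incubation = 30 min reaction at room temperature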
mIAP inh: mouse IAP inhibition; purified mouse IAP, CDP-Star luminescence, 30 min; inhibition, % at 10 µM; hit rate 0.2% among 330,000;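 active means inhibition of at least 40% at 10 µM in the primary screen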;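 further: plate controls were DMSO with enzyme for no effect and no enzyme wells for full effect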
mIAP act: mouse IAP activation; muIAP, CDP-Star luminescence, 30 min; stronger effect = higher value; 1 = vehicle-only enzyme signal, 0 = enzyme-free wells; activation factor at 10 µM; hit rate 0.24% among 330,000;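 active means activation factor of at least 2 at 20 µM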
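also added = chemiluminescent substrate CDP-Star | test system = mouse IAP enzyme | signal = chemiluminescence readout | compound = DMSO-dissolved test compounds | incubation = 30 min at room temperature | benchmarks = DMSO wells, no-enzyme wells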
hIAP activ: increases human intestinal alkaline phosphatase activity; P09923; purified human IAP, CDP-Star luminescence, 30 min; stronger effect = higher value; 1 = vehicle-only enzyme, 0 = enzyme-free background; activation factor at 10 µM; hit rate 0.16% among 330,000; AID 2524;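 active means activation factor of the enzyme at least 2-fold when tested at 20 µM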
Target sequence (P09923 whole entry, looked up): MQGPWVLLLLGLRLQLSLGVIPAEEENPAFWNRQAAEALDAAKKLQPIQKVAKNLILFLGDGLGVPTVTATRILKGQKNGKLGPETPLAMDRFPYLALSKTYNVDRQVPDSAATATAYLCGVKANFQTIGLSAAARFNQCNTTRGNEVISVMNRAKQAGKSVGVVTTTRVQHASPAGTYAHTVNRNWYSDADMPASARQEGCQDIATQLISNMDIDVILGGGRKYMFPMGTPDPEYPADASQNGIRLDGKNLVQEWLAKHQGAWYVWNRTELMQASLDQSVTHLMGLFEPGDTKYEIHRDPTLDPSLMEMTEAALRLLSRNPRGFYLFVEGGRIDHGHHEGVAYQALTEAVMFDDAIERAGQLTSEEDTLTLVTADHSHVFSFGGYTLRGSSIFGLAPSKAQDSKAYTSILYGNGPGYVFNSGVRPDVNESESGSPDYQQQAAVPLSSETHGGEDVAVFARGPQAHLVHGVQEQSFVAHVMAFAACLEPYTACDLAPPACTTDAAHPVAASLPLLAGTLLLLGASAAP
bIAP act: increases bovine intestinal alkaline phosphatase activity. purified bovine IAP, CDP-star luminescence, 30 min; stronger effect = higher value; fold of DMSO-control signal, blank-subtracted. activation factor at 20 µM. hit rate 0.17% among 200,000;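 active means activation factor of 2 or more at 20 µM, a signal rise over negative controls twice the positive control's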
hIAP block: human IAP inhibition. purified IAP, CDP-Star luminescence, 30 min. hit rate 0.12% among 330,000. inhibition, % at 10 µM. AID 2544;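 active means inhibition reaching a set limit with compound at 10 µM in the primary screen, cut at about 35% in these data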;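 further: plate controls were DMSO wells with enzyme for no effect and no-enzyme buffer wells for full effect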
hIAP act confirm: human IAP activation confirmation. hit rate 10% among 880. activation (%Activity, negative = activation), % at 8.3 µM. shares compounds with hIAP activ. purified IAP, CDP-Star luminescence, 30 min; stronger effect = lower value;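 active means at least twofold enzyme activation in any of six single-dose repeats, which the averaged readout prints as negative percent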
mIAP inh confirm: mouse IAP inhibition confirmation; hit rate 4.7% among 11,000; inhibition, % at 10 µM; shares compounds with mIAP inh; purified mouse IAP, CDP-Star luminescence, 30 min;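 active means inhibition of at least 40% at 10 µM in either of the two replicates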;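 further: plate controls were DMSO wells with enzyme for no effect and buffer wells lacking enzyme for full effect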
Starred values were filed as active, the others as inactive; i = inactive; / = not tested or not shown. This is a sample that favours compounds with a hit; in the whole collection about 0.77% have one here.

SMILES	bIAP inh	mIAP inh	mIAP act	hIAP activ	bIAP act	hIAP block	hIAP act confirm	mIAP inh confirm
COc1ccccc1/C=C/CN1CCC(n2nccc2NC(=O)CCc2ccccc2)CC1	/	-149.1	2.49*	3.32*	/	-232.0	12.8	-120.6
O=C(N/N=C/c1ccc(O)cc1O)C(=O)N/N=C/c1ccc(O)cc1O	/	53.5*	0.465	2.28*	/	-127.8	19.1	67.3*
O=C1/C(=C/c2ccc(O)c(O)c2)Oc2cc(O)ccc21	/	58.6*	0.414	0.035	/	96.5*	-0.6	69.3*
CC(C)c1ccc(NC(=O)C2CC(=O)Nc3nc4ccccc4n32)cc1 (configuration not stated)	/	-189.1	2.89*	2.37*	/	-136.8	-42.8	-138.0
C[C@H]1CCC(=O)N([C@H](COc2ccccc2)Cc2ccccc2)CC1	/	7.2	0.928	0.823	/	17.7	/	/
O=C(Nc1ccccc1)/C(=C\c1ccc(F)cc1)NC(=O)c1ccco1	/	5.7	0.943	0.843	/	15.7	/	/
c1ccc(COc2ccc(CNn3cnnc3)cc2)cc1	3.9	1.6	0.984	0.456	1	54.4*	-4.7	/
O=C(/C=C/c1ccccc1O)c1ccco1	/	22.2	0.778	0.578	/	42.2*	-104.2*	/
Cc1ccc(N(C(=O)c2ccn[nH]2)C(C(=O)NC2CCCC2)c2cccs2)cc1 (configuration not stated)	-16.8	-96.5	1.97	3.03*	1.2	-203.4	-54.5	/
O=C(Nc1ccc(Cl)cc1)NC1CCCCC1	-8.7	-16.1	1.16	1.09	1.1	-9.0	/	/
S=c1[nH]nc(-c2ccccc2Cl)n1Cc1ccccc1	7.7	5.9	0.941	1.07	0.9	-7.0	/	/
COc1ccc(Cl)cc1NC(=S)NCCO	0.2	3.9	0.961	1.07	1	-6.8	/	/
O=C(NN1C(=O)CSC1=S)C(=O)NN1C(=O)CSC1=S	-45.8	88.9*	0.111	2.45*	1.5	-145.4	73.8	91.8*
O=C(NCc1cccnc1)c1cc2ccccc2oc1=O	1.2	-5.6	1.06	1	1	-0.2	/	/
Cn1cc(CN2CCC(C(=O)Nc3cccc(-c4cccc(F)c4)c3)CC2)cn1	/	-129.9	2.3*	2.54*	/	-153.6	4.5	-129.4
COc1ccc(N2CCN(C(=O)CCC(=O)NNc3nc4ccccc4c4nc(C)nn34)CC2)cc1	/	1.0	0.99	1.99	/	-99.3	/	/
CCC(=O)NNc1ncnc2c1cnn2-c1cccc(C)c1	-30.9	7.5	0.925	1.56	1.3	-55.7	/	/
Cc1ccc(S(=O)(=O)Nc2cccc(/C=C/C(=O)O)c2)cc1	2.3	-4.5	1.04	1.03	1	-3.4	/	/
O=C(Nc1ccncc1)Nc1ccc(F)c(Cl)c1	3.8	-63.6	1.64	0.955	1	4.5	/	/
CC(Oc1ccc(F)cc1F)C(=O)NNC(=S)NCC1CCCO1 (configuration not stated)	/	-3.4	1.03	2.23*	/	-123.4	1.1	/
CCCCNC(=O)N(O)C1N(/N=C/c2cccs2)C(=S)SC1(C)C (configuration not stated)	/	0.1	0.999	0.639	/	36.1*	-1.8	/
COc1ccc(CC(=O)Nc2cccc(-c3ccc4nnc(C)n4n3)c2)cc1OC	0.2	-1.8	1.02	1.12	1	-12.5	/	/
Cc1cccc(N2CCN(S(=O)(=O)c3c(C(=O)N4CCCCC4)c(C)n(C)c3C)CC2)c1C	/	7.5	0.925	1.09	/	-8.7	/	/
CC(=O)Nc1nc(-c2cccs2)cs1	13.4	-1.7	1.02	0.965	0.9	3.5	/	/
O=c1oc2ccccc2c2oc3cc(O)c(O)cc3c12	/	58.2*	0.418	0.297	/	70.3*	24.3	67.2*
SMILES	bIAP inh	mIAP inh	mIAP act	hIAP activ	bIAP act	hIAP block	hIAP act confirm	mIAP inh confirm
COc1ccc(C2c3ccc(O)cc3Oc3ncn4nc(-c5ccncc5)nc4c32)cc1OC (configuration not stated)	/	14.4	0.856	0.591	/	40.9*	3.7	/
CCN(c1ccccc1)S(=O)(=O)c1ccc(OC)c(NC(=O)C2CC(=O)N(Cc3ccccc3)C2)c1 (configuration not stated)	/	-3.1	1.03	1.14	/	-13.5	/	/
COc1ccccc1CN1CCC(n2nccc2NC(=O)CCCc2ccccc2)CC1	/	-104.4	2.04*	3.31*	/	-230.9	-112.4*	-108.1
COCCn1nnnc1C(c1cc2c(C)cc(C)cc2[nH]c1=O)N1CCCCCC1 (configuration not stated)	-10.6	13.4	0.866	0.728	1.1	27.2	/	/
Cc1ccc2c(c1)Oc1ccc([N+](=O)[O-])cc1C(=O)N2	5.9	10.1	0.899	2.37*	0.9	-136.9	-36.9	/
CC(=O)Nc1ccc(/C=N/NC(=S)NC(C)C)cc1	1.2	6.6	0.934	0.922	1	7.8	/	/
COC(=O)c1ccccc1Nc1ccnc(Cl)n1	/	-11.5	1.11	1.23	/	-23.3	/	/
CN(C)c1ccc2nc3c(=O)[nH]c(=O)nc-3n(CC(O)C(O)C(O)CO)c2c1 (configuration not stated)	/	41.0*	0.59	0.483	/	51.7*	-87.3*	46.2*
CNC(=S)NC1CC2CCC(C1)N2Cc1ccccc1 (configuration not stated)	10.5	-2.4	1.02	0.931	0.9	6.9	/	/
O=CNCCCc1nc2ccccc2n1CCc1ccccc1	/	2.0	0.98	0.999	/	0.1	/	/
Cc1c(C(=O)NNC(=S)Nc2ccc(S(N)(=O)=O)cc2)oc2ccccc12	/	18.7	0.813	2.05*	/	-105.4	-5.2	/
Cc1ccc(NC(=O)c2sc3ccccc3c2Cl)nc1	0.8	1.6	0.984	2.1*	1	-110.3	-28.6	/
O=c1[nH]c(/C=C\c2ccc(O)c(O)c2)nc(O)c1[N+](=O)[O-]	/	47.8*	0.522	0.567	/	43.3*	3.1	74.9*
O=C(/C=C/c1ccc(O)c(O)c1)NC(=O)c1ccccc1O	/	48.1*	0.519	0.432	/	56.8*	-8.1	59.3*
O=C(NN1C(=O)/C(=C/c2ccc(O)cc2)SC1=S)c1ccccc1O	/	40.1*	0.599	0.642	/	35.8*	-23.3	55.7*
O=C(Nc1cccc(-c2cccc(F)c2)c1)C1CCN(C2CCC2)CC1	/	-213.7	3.14*	2.16*	/	-115.6	67.6	-154.8
COc1ccccc1CNc1ncc(-c2ccccc2)n1C	/	2.5	0.975	1.31	/	-30.7	/	/
Cc1nn(C(C)C)c(C)c1CN1CCC(C(=O)Nc2cccc(-c3cccc(F)c3)c2)CC1	/	-373.1	4.73*	11*	/	i	-20.6	-388.8
Cc1ccc(C)c(NC(=O)Cn2nnc(-c3ccc(N4CCOCC4)cc3)n2)c1	-4.2	-23.1	1.23	1.22	1	-21.9	/	/
Cc1ccccc1NC(=O)Cn1nc(C)n2cccc2c1=O	/	6.1	0.939	0.869	/	13.1	/	/
C/C(=N/NC(=O)c1cc(-c2ccc(Br)s2)[nH]n1)c1ccco1	-3.5	5.3	0.947	2.14*	1	-113.9	-3.2	/
